Data published in ChEMBL document CHEMBL1148652, “Design of potent, orally available antagonists of the transient receptor potential vanilloid 1. Structure-activity relationships of 2-piperazin-1-yl-1H-benzimidazoles” (J Med Chem, 2006).
“And” between values parts separate entries of the source, which are not always exact repeats. Identical values can stand only once.

Key:
[1] = biological target: T1, Transient receptor potential cation channel subfamily V member 1 (Rattus norvegicus, UniProt O35433); test: Antagonist activity against capsaicin-induced 45calcium ion uptake in CHO cells expressing rat TRPV1; format: functional, cell-based
T1 sequence (O35433 whole entry): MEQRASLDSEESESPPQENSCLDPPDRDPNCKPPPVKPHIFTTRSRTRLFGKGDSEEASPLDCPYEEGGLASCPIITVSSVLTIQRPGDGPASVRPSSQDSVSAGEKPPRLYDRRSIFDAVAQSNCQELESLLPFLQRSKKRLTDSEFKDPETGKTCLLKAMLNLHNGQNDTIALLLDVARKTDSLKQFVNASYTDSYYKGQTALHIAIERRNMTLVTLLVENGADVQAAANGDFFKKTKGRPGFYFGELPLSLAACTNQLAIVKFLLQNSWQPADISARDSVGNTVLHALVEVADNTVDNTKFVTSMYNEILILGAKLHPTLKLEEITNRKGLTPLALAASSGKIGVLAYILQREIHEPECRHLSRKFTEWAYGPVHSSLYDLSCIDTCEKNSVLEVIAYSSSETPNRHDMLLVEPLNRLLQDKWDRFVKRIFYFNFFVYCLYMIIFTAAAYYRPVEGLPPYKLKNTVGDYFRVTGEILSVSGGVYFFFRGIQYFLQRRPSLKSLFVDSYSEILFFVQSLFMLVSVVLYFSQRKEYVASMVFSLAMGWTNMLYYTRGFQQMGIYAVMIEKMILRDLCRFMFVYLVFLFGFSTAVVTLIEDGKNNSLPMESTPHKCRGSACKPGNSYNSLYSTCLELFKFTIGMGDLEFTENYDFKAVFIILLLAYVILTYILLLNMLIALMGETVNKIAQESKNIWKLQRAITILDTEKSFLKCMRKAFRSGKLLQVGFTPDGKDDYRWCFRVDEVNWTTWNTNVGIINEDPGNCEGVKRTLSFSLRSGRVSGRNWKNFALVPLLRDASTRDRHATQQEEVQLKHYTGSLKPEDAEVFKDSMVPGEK
Outline: (§1)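 CHO cells recombinantly expressing rat TRPV1; inhibition of 45Ca2+ uptake triggered by capsaicin or by acid, pH 5. Functional IC50 in nM, averaged over at least two independent experiments, each with three replicates per concentration.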

[2] = biological target: T1, Transient receptor potential cation channel subfamily V member 1; test: Antagonist activity against acid-induced 45calcium ion uptake in CHO cells expressing rat TRPV1 at pH5; format: functional, cell-based; outline: as §1

SMILES | IC50 [1] [nM] | IC50 [2]
Nc1ccc(-c2cc(C(F)(F)F)cc3[nH]c(N4CCN(c5ncccc5C(F)(F)F)CC4)nc23)cc1 | 1900 | 308 nM
FC(F)(F)c1cc(C(F)(F)F)c2[nH]c(N3CCN(c4ncccc4C(F)(F)F)CC3)nc2c1 | 325 | 120 nM
C[C@H]1CN(c2nc3c(-c4cc(F)c(F)c(F)c4)cc(C(F)(F)F)cc3[nH]2)CCN1c1ncccc1Br | 767 | 254 nM
FC(F)(F)c1ccc2[nH]c(N3CCN(c4c(Cl)cccc4Cl)CC3)nc2c1 | > 40000 | 1270 nM
O=[N+]([O-])c1cc(C(F)(F)F)cc2[nH]c(N3CCN(c4ncccc4C(F)(F)F)CC3)nc12 | 1660 | 878 nM
FC(F)(F)c1ccc2nc(N3CCN(c4ncccc4C(F)(F)F)CC3)[nH]c2c1 | – | 301 nM
N#Cc1ccc2[nH]c(N3CCN(c4ncccc4C(F)(F)F)CC3)nc2c1 | 3300 | > 4000 nM
Fc1ccc2[nH]c(N3CCN(c4ncccc4C(F)(F)F)CC3)nc2c1 | > 4000 | > 4000 nM
FC(F)(F)c1ccc2[nH]c(N3CCN(c4ncccc4I)CC3)nc2c1 | 221 | 310 nM
FC(F)(F)c1ccc2nc(N3CCN(c4ncccc4C(F)(F)F)CC3)n(Cc3ccccc3)c2c1 | 577 | 151 nM and 157 nM
Fc1ccc(-c2ccc3[nH]c(N4CCN(c5ncccc5C(F)(F)F)CC4)nc3c2)cc1F | 1140 | 351 nM
FC(F)(F)c1cc(-c2ccccc2)c2nc(N3CCN(c4ncccc4C(F)(F)F)CC3)[nH]c2c1 | 141 | 68 nM
CN(C)c1ccc(-c2cc(C(F)(F)F)cc3[nH]c(N4CCN(c5ncccc5C(F)(F)F)CC4)nc23)cc1 | 108 | 69 nM
FC(F)(F)c1ccc2[nH]c(N3CCN(c4ccncc4C(F)(F)F)CC3)nc2c1 | 2380 | 2850 nM
CC[C@@H]1CN(c2ncccc2C(F)(F)F)CCN1c1nc2cc(C(F)(F)F)ccc2[nH]1 | 648 | > 4000 nM
FC(F)(F)c1ccc2[nH]c(N3CCN(c4ncccc4C(F)(F)F)CC3)nc2n1 | 1090 | 1410 nM
Cc1cccnc1N1CCN(c2nc3ccc(C(F)(F)F)cc3[nH]2)CC1 | 402 | 1140 nM

SMILES | IC50 [1] [nM] | IC50 [2]
FC(F)(F)c1cc(N2CCOCC2)c2[nH]c(N3CCN(c4ncccc4C(F)(F)F)CC3)nc2c1 | 50 | 95 nM
Nc1cc(C(F)(F)F)cc2[nH]c(N3CCN(c4ncccc4C(F)(F)F)CC3)nc12 | – | > 4000 nM
Cc1ccc2[nH]c(N3CCN(c4ncccc4C(F)(F)F)CC3)nc2c1 | – | > 4000 nM
CC(C)(C)c1ccc2nc(N3CCN(c4ncccc4Cl)CC3)[nH]c2c1 | 87 | 310 nM
FC(F)(F)c1ccc2nc(N3CCN(c4ccccc4C(F)(F)F)CC3)[nH]c2c1 | 2060 | 406 nM
Fc1cc(CNc2cc(C(F)(F)F)cc3[nH]c(N4CCN(c5ncccc5C(F)(F)F)CC4)nc23)cc(F)c1F | 132 | 81 nM
OCc1cnc(N2CCN(c3nc4ccc(C(F)(F)F)cc4[nH]3)CC2)c(Cl)c1 | 64 | 98 nM
FC(F)(F)c1cc(Br)c2nc(N3CCN(c4ncccc4C(F)(F)F)CC3)[nH]c2c1 | 131 | 74 nM
FC(F)(F)c1cc(-c2ccncc2)c2[nH]c(N3CCN(c4ncccc4C(F)(F)F)CC3)nc2c1 | 267 | 188 nM
N#Cc1cccnc1N1CCN(c2nc3cc(C(F)(F)F)ccc3[nH]2)CC1 | 6290 | 7080 nM
FC(F)(F)c1ccc(-c2cc3[nH]c(N4CCN(c5ncccc5C(F)(F)F)CC4)nc3cc2C(F)(F)F)cc1 | 8240 | 201 nM
CC(C)(C)c1ccc2[nH]c(N3CCN(c4ncccc4C(F)(F)F)CC3)nc2c1 | 183 | 282 nM
FC(F)(F)c1cc(-c2nccs2)c2nc(N3CCN(c4ncccc4C(F)(F)F)CC3)[nH]c2c1 | 688 | 454 nM
NC(=O)c1cnc(N2CCN(c3nc4cc(C(F)(F)F)ccc4[nH]3)CC2)c(Cl)c1 | 430 | 1000 nM
FC(F)(F)c1ccnc(N2CCN(c3nc4cc(C(F)(F)F)ccc4[nH]3)CC2)c1 | > 5640 | 11900 nM
CCC[C@@H]1CN(c2ncccc2C(F)(F)F)CCN1c1nc2cc(C(F)(F)F)ccc2[nH]1 | – | > 4000 nM

Results, then the molecule that gave them:

IC50 [1] [nM] | IC50 [2] | SMILES
– | 4 nM | CC(C)(C)c1ccc(-c2cc(C(F)(F)F)cc3[nH]c(N4CCN(c5ncccc5C(F)(F)F)CC4)nc23)cc1
29 | 21 nM | FC(F)(F)c1cc(N2CCCCC2)c2[nH]c(N3CCN(c4ncccc4C(F)(F)F)CC3)nc2c1
1.9 | 0.9 nM | C[C@@H]1CN(c2ncc(CO)cc2Cl)CCN1c1nc2c(N(Cc3ccccc3)Cc3ccccc3)cc(C(F)(F)F)cc2[nH]1
33 | 26 nM | Fc1cc(-c2cc(C(F)(F)F)cc3[nH]c(N4CCN(c5ncccc5C(F)(F)F)CC4)nc23)cc(F)c1F
1.5 | 1 nM | CC(O)c1cnc(N2CCN(c3nc4c(-c5cc(F)c(F)c(F)c5)cc(C(F)(F)F)cc4[nH]3)[C@H](C)C2)c(C(F)(F)F)c1 (mixture of isomers)
0.6 | 2.3 nM | C[C@@H]1CN(c2ncc([C@@H](C)O)cc2Cl)CCN1c1nc2c(-c3cc(F)c(F)c(F)c3)cc(C(F)(F)F)cc2[nH]1
1.6 | 1.2 nM | C[C@@H]1CN(c2ncc(CO)cc2Cl)CCN1c1nc2cc(C(F)(F)F)cc(NC(=O)C3CCCCC3)c2[nH]1
71 | 52 nM | Fc1ccc(Cc2cc(C(F)(F)F)cc3[nH]c(N4CCN(c5ncccc5C(F)(F)F)CC4)nc23)cc1F
26 | 22 nM | FC(F)(F)c1cc(-c2cc3ccccc3s2)c2nc(N3CCN(c4ncccc4C(F)(F)F)CC3)[nH]c2c1
4.3 | 1.8 nM | C[C@@H]1CN(c2nc3c(-c4cc(F)c(F)c(F)c4)cc(C(F)(F)F)cc3[nH]2)CCN1c1ncccc1Br
129 | 51 nM | FC(F)(F)c1cc(-c2cnccn2)c2nc(N3CCN(c4ncccc4C(F)(F)F)CC3)[nH]c2c1
2.6 | 3 nM | C[C@H](O)c1cnc(N2CCN(c3nc4c(-c5cc(F)c(F)c(F)c5)cc(C(F)(F)F)cc4[nH]3)[C@H](C)C2)c(Cl)c1
0.3 | 0.3 nM | COC(=O)c1cnc(N2CCN(c3nc4c(-c5cc(F)c(F)c(F)c5)cc(C(F)(F)F)cc4[nH]3)[C@H](C)C2)c(Cl)c1
6.7 | 2.6 nM | C[C@@H]1CN(c2ncccc2Br)CCN1c1nc2c(-c3cc(F)c(F)c(F)c3)cc(C(F)(F)F)cc2[nH]1
2.1 | 1.1 nM | C[C@@H]1CN(c2ncc(CO)cc2Cl)CCN1c1nc2cc(C(F)(F)F)cc(NC(=O)OC(C)(C)C)c2[nH]1
7 | 6.7 nM | C[C@@H]1CN(c2ncc(CO)cc2Cl)CCN1c1nc2c(NCc3ccccc3)cc(C(F)(F)F)cc2[nH]1
51 | 37 nM | FC(F)(F)c1ccc(-c2cc(C(F)(F)F)cc3[nH]c(N4CCN(c5ncccc5C(F)(F)F)CC4)nc23)cc1
98 | 33 nM | C[C@@H]1CN(c2ncc(N)cc2Cl)CCN1c1nc2c(-c3ccc(F)cc3)cc(C(F)(F)F)cc2[nH]1
10 | 9 nM | FC(F)(F)c1cc(C2CCC(C(F)(F)F)CC2)c2nc(N3CCN(c4ncccc4C(F)(F)F)CC3)[nH]c2c1 (centres undefined)
